Screening data: PubChem, several laboratories
A selection: hits, their analogues and other compounds. The true share with any hit is near 5.3%.
Beta apoptosis: beta cell apoptosis inhibition. INS-1E cytokine-induced death, ATP luminescence, 48 h; percent of positive-control rescue, neutral wells zero. protection from apoptosis, % (concentration not given with the values). actives 0.8% (n = 300,000);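 active means Every replicate reaches about 75%, or at least half do and their mean reaches it too, limit read from the data; inconclusive means At least half of replicates reach the limit but their mean does not; inactive means Under half of replicates reach the limit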;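 further: higher means more ATP so stronger rescue from cytokine killing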
NLRP3 yeast inh: blocks the NALP3 inflammasome reconstituted in yeast. Yeast reconstituted NLRP3/ASC/caspase-1, beta-gal luminescence, 24 h. inhibition, % at 10 µM. actives 0.39% (n = 330,000);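 active means inhibition of 50% or more; inactive means inhibition below 50%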
Calb FLC: affects C. albicans growth with fluconazole. C. albicans CaCi-2 (fluconazole-resistant clinical isolate) + fluconazole, Alamar Blue growth, 48 h. growth inhibition, % (no concentration beside the values). actives 0.57% (n = 300,000). AID 1979;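 active means growth inhibition above about 58% in most replicates, limit read from the data, passing the limit was not always enough; inconclusive means exactly half the replicates above a set limit; inactive means most replicates below a set limit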;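 further: all wells also contain fluconazole at 8 µg/ml as a sub-toxic cotreatment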
Mdm2-MdmX inh: human Mdm2/MdmX binding inhibition. SaOS-2 split-luciferase Mdm2/MdmX complementation, luminescence. actives 3% (n = 330,000). inhibition, % at 8 µM. O15151+Q00987;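 active means inhibition of at least 50% at 8 µM in the primary screen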
T cruzi repl: T. cruzi replication inhibition | T. cruzi beta-gal in NIH3T3, luminescence, 90 h | inhibition, % (concentration not given with the values) | actives 1.4% (n = 300,000) | AID 1885;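 active means mean inhibition across valid replicates above about 55%, limit read from the data; inconclusive means mean below that limit but half or more replicates reach it; inactive means mean below it, under half of replicates reach it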;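 further: signal also drops with host cell toxicity which is not excluded here; higher percent means less beta-gal luminescence so fewer parasites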
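Incubation – ≥90 h infection period, 3 h prior cell attachment · System – NIH/3T3 fibroblasts plus reporter T. cruzi · Doses – compound pinned at 50 nL/well, DMSO · Read-out basis – percent inhibition of parasite-derived β-gal signal · Signal – luminescent β-galactosidase signal after 60 min lysis · Also added – 5000 T. cruzi trypomastigotes/well · Medium – Low-serum DMEM with 2% FBS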
CSC inhib: cancer stem cell inhibition; cancer stem cell-like cells viability, luminescence; inhibition, % at 7.5 µM; actives 1.1% (n = 300,000); in the data active means inhibition above about 75%; inconclusive means no clear call, values can overlap the other calls; tested in HMLE shEcad cells
Of the large screens only hits and unclear results are named; the others gave an inactive call.

Cc1ccccc1NC(=S)N/N=C/c1ccc(O)cc1O	Beta apoptosis 87
COc1ccc(Nc2nnc(-c3ccc(O)cc3)c3ccccc23)cc1	T cruzi repl 57
Cc1ccc(NC(=O)COc2ccc(N(C)C(=O)C(C)(C)C)cc2)cc1S(=O)(=O)N1CCCCC1	Beta apoptosis 115 (no result: Calb FLC, T cruzi repl)
CN(C)CCCNc1oc(-c2ccccc2Cl)nc1S(=O)(=O)c1ccc(F)cc1	T cruzi repl 62.1 (no result: Beta apoptosis)
CCCCCNC(=O)[C@@H]1CSC2c3ccccc3C(=O)N21 (some centres not stated)	none
COc1ccc(C(O)(C(=O)NNc2ccc(C)cc2)c2cccs2)cc1 (configuration not stated)	Calb FLC 110 (no result: CSC inhib)
CCOC(=O)Cn1c(CN2CCN(c3cccc(Cl)c3)CC2)nc2c1c(=O)[nH]c(=O)n2C	none (no result: Beta apoptosis)
O=C(c1ccc2c(c1)OCO2)[C@@H]1[C@@H]2C(=O)N(C3CCCCC3)C(=O)[C@@H]2C2c3ccccc3C=CN21 (some centres not stated)	none (no result: Beta apoptosis, NLRP3 yeast inh, Mdm2-MdmX inh, CSC inhib)
Cc1ccccc1NC(=O)CSc1nc(Nc2ccccc2)nc(N2CCOCC2)n1	none
CCN(CC)CCOc1ccc(Br)cc1	none
O=C1N(Cc2cccnc2)C[C@@H]2C[C@@H](c3ccccc3C(F)(F)F)N3CCC[C@@]123	none
O=C(Nc1nccs1)c1ccc(COc2c(F)c(F)cc(F)c2F)cc1	none
COc1ccccc1N1CCN(C(=O)c2cc3ccccc3[nH]2)CC1	none
CCCCN(C(=O)c1cnc2n(c1=O)CCS2)c1ccccc1	none
COCCNC(=O)CCCn1c(=O)c2cc(OC)c(OC)cc2n(CC(=O)NCCC2=CCCCC2)c1=O	Calb FLC 51
CCc1ccc(OCC(=O)NNC(=O)C2CCN(c3ncnc4sc(C)c(C)c34)CC2)cc1	none (no result: Beta apoptosis)
CC(CCN(C)C)OC(=O)c1ccc(C(C)c2ccccc2)o1 (configuration not stated)	T cruzi repl 72
CCn1c(CC(=O)Nc2ccccc2)nnc1SCC(=O)NC1CCCC1	none (no result: CSC inhib)
COc1ccc(CC(=O)O/N=C(\N)Cc2ccc(OC)cc2)cc1	none
Cc1n[nH]c(C)c1N=Nc1ccc(Br)cc1	Calb FLC inconclusive
CC(C)(C)c1ccccc1OCCOCCN1CCCCCC1	T cruzi repl 56
C=CCn1c(N)nc2ccccc21	Calb FLC 82
CC(C)Oc1ccc(OCCn2c(=S)[nH]c3c(N)ncnc32)cc1	none
O=C(Nc1ccc(N2CCOCC2)cc1N1CCOCC1)c1ccc(Br)cc1	none
CCOc1cc(/C=N/NC(N)=O)cc(Br)c1OCc1ccccc1F	none
O=C(CNC(=O)c1ccccc1)OC(C(=O)Nc1cc(C(F)(F)F)ccc1Cl)c1ccccc1 (configuration not stated)	none
NC(=O)c1ccsc1NC(=O)COC(=O)c1ccc([N+](=O)[O-])o1	none (no result: Calb FLC, T cruzi repl, CSC inhib)
CC(C)C(=O)NC(=S)Nc1ccccc1N1CCN(C(=O)c2ccc(Cl)cc2)CC1	T cruzi repl 63.5
CCS(=O)(=O)CCSc1nc2ccccc2s1	none
COCCCNC(=O)c1ccccc1N(Cc1ccccc1)S(=O)(=O)c1ccc(OC)cc1	none (no result: Beta apoptosis)
Cc1nn(Cc2cccc(C(=O)O)c2)c(C)c1[N+](=O)[O-]	none
O=c1[nH]c2c(s1)C(c1ccccc1)C1C3CCC(C3)C1S2 (configuration not stated)	none (no result: CSC inhib)
CCOC(=O)CCCN1CC(O)=C(c2nc(-c3ccc(Cl)cc3)cs2)C1=N	none (no result: T cruzi repl)
COCCNC(=O)CCCn1c(=O)c2ccccc2n(CC(=O)NCCC2=CCCCC2)c1=O	none (no result: Beta apoptosis, NLRP3 yeast inh, Mdm2-MdmX inh, CSC inhib)
COc1ccc(Oc2c(Cl)cnn(-c3ccc(C)cc3)c2=O)cc1	none
O=C(CNC(=S)N(CCCN1CCOCC1)Cc1cccs1)NCCN1CCOCC1	none
c1ccc(Nc2nc(-c3ccccc3)nc3ccccc23)cc1	none
CCCCNC(=O)c1cc2c(=O)n3cccc(C)c3nc2n(Cc2ccccc2)c1=N	T cruzi repl 60.1 (no result: Beta apoptosis, CSC inhib)
Cc1cc[n+](CC(=O)c2ccccc2)c2ccccc12	Beta apoptosis 117.0
Cc1ccc(C(=O)NCc2ccco2)cc1S(=O)(=O)Nc1cccc(Cl)c1	Calb FLC 113.1
O=C(CSc1nc2sc3c(c2c(=O)[nH]1)CCC3)NCCO	none
CCCCc1nc(NCCNC(=O)c2ccccc2)c(C#N)c2c1CSC(C)(C)C2	none (no result: Beta apoptosis)
S=C(NCC1CCCCC1)Nc1ccc(Oc2ccccc2)cc1	T cruzi repl 55, CSC inhib inconclusive
CC(C)=CCCC(C)CN1CCC(n2nccc2NC(=O)c2ccc3c(c2)OCO3)CC1 (configuration not stated)	T cruzi repl 57
Cc1ccc(-c2nc(C(=O)NCCCN3CCOCC3)cc3c2[nH]c2ccccc23)cc1	T cruzi repl 57 (no result: Beta apoptosis)
C#CCOCCOCCOCCNc1nc(N2CCN(C(=O)CCCCCCCCCCNC(=O)[C@H]([C@@H](C)CC)n3cc(CCCCN=C(N)N)nn3)CC2)nc(N2CCN(C(=O)CCCCCCCCCCNC(=O)[C@H](CCCCN)n3cc(C[C@@H](C)CC)nn3)CC2)n1	Beta apoptosis 98, CSC inhib 102 (no result: Calb FLC, T cruzi repl)
COc1ccccc1N1CCN(c2ncc(C(=O)N3CCN(c4cccc(Cl)c4)CC3)c3ccccc23)CC1	Beta apoptosis 89, T cruzi repl 61
COc1ccc(CCn2c(C)cc3c(c2=O)C(c2ccc4c(c2)OCO4)C(C#N)=C(N)O3)cc1OC (configuration not stated)	Calb FLC 109
Cc1ccc(OCC(O)Cn2c(N3CCCCC3)nc3c2c(=O)[nH]c(=O)n3C)cc1 (configuration not stated)	none
Cc1ccc(NC(=S)NC(=O)c2ccc(F)cc2)cc1S(=O)(=O)Nc1ccccc1Cl	CSC inhib 79
O=[N+]([O-])c1ccc(N2CCN(CCOc3nonc3-c3ccccc3)CC2)c(Cl)c1	Beta apoptosis 119
NCCNc1ccc(C(=O)N2c3ccccc3Sc3ccccc32)cc1[N+](=O)[O-]	CSC inhib 92
